Measurements reported in ChEMBL document CHEMBL1155387, “Substituted fused bicyclic pyrrolizinones as potent, orally bioavailable hNK1 antagonists” (Bioorg Med Chem Lett, 2010).
“And” between values parts separate entries of the source, which are not always exact repeats. Identical values can stand only once.

Experiments:
Substance-P receptor [1] = biological target: T1, Substance-P receptor (Homo sapiens, UniProt P25103); test: Antagonist activity at human NK1 receptor expressed in CHO cells assessed as inhibition of substance P-induced inositol phosphate generation at 100 nM; format: functional, cell-based
Gerbillinae [2] = test: Inhibition of GR-73632-induced foot tapping in gerbils at 3 mg/kg, iv after 24 hrs; format: functional; conditions: for inhibition in vivo at 3 mg/kg: Gerbillinae, iv, 24 h; for inhibition (INH): 3 mg/kg
Procedure, shortened: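 Gerbils dosed iv at 3 mg/kg; foot tapping induced by NK1 agonist GR73632 evaluated 24 h post-dose; percent inhibition of the tapping response.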

Substance-P receptor [3] = biological target: T1, Substance-P receptor; test: Displacement of [125I]substance P from human NK1 receptor expressed in CHO cells; format: cell-based
Procedure, shortened: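 Competition binding: [125I]-labelled substance P displaced from cloned human NK1 receptor expressed in CHO cells; IC50 reported as mean of n = 3.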

[4] = Inhibition of sodium channel
Procedure, shortened: (§1)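 Ion-channel binding assay; IC50 values calculated for sodium channel and for calcium channel (diltiazem site).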

Substance-P receptor [5] = biological target: T1, Substance-P receptor; test: Displacement of [125I]substance P from human NK1 receptor expressed in CHO cells in the presence of 50 percent human serum; format: cell-based
[6] = Displacement of diltiazem […] from calcium channel; procedure, shortened: as §1
Gerbillinae [7] = test: Inhibition of GR-73632-induced foot tapping in gerbils at 1 mg/kg, iv after 1 hr; format: functional
Procedure, shortened: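 Gerbils given 1 mg/kg iv; GR73632-induced foot tapping challenged 1 h after dosing; inhibition of tapping scored.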

T1 sequence (P25103 whole entry): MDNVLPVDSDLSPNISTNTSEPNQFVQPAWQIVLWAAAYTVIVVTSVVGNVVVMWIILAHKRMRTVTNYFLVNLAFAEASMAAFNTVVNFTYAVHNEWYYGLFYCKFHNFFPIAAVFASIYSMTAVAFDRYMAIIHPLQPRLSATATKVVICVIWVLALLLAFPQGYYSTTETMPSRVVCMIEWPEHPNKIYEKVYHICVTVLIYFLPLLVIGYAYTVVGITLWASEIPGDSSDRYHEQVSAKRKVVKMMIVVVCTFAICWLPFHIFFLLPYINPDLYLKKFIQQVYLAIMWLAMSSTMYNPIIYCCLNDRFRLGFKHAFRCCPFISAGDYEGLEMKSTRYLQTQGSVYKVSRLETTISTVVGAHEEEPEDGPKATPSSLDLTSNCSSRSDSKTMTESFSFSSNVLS

| inhibition of substance P-induced inositol phosphate generation (Substance-P receptor [1]) | IC50 (Substance-P receptor [3]) | IC50 [4] | IC50 (Substance-P receptor [5]) | IC50 [6] | Compound | inhibition in vivo at 3 mg/kg (Gerbillinae [2]) | inhibition in vivo at 1 mg/kg (Gerbillinae [7]) | inhibition (INH) (Gerbillinae [2]) |
| --- | --- | --- | --- | --- | --- | --- | --- | --- |
| 55% | 0.06 nM | 1470 nM | 0.9 nM | 598 nM | C[C@@H](O[C@H]1CN2C(=O)C(NCc3ccn[nH]3)C[C@H]2[C@@H]1c1ccc(F)cc1)c1cc(C(F)(F)F)cc(C(F)(F)F)c1 (stereo partly drawn) | 92% | – | – |
| 68% | 0.13 nM | 2970 nM | 1.83 nM | 2390 nM | C[C@@H](O[C@H]1CN2C(=O)CC(NCc3ccn[nH]3)[C@H]2[C@@H]1c1ccc(F)cc1)c1cc(C(F)(F)F)cc(C(F)(F)F)c1 (stereo partly drawn) | 94% | – | – |
| 45% | 0.08 nM | 1400 nM | 0.42 nM | 767 nM | C[C@@H](O[C@H]1CN2C(=O)CC(C)(N)[C@H]2[C@@H]1c1ccc(F)cc1)c1cc(C(F)(F)F)cc(C(F)(F)F)c1 (stereo partly drawn) | 100% | – | – |
| – | 0.05 nM | 5320 nM | 1.8 nM | – | C[C@@H](O[C@H]1CN2C(=O)C(n3cnnc3)C[C@H]2[C@@H]1c1ccc(F)cc1)c1cc(C(F)(F)F)cc(C(F)(F)F)c1 (single isomer, unassigned) [listing 1 of 2 here] | – | 0% | – |
| – | 0.09 nM | 4820 nM | 2.5 nM | 1870 nM | C[C@@H](O[C@H]1CN2C(=O)C(C)(O)C[C@H]2[C@@H]1c1ccc(F)cc1)c1cc(C(F)(F)F)cc(C(F)(F)F)c1 (single isomer, unassigned) [listing 1 of 2 here] | 98% | – | – |
| – | 0.14 nM | 5140 nM | 5.6 nM | 8060 nM | C[C@@H](O[C@H]1CN2C(=O)C(O)C[C@H]2[C@@H]1c1ccc(F)cc1)c1cc(C(F)(F)F)cc(C(F)(F)F)c1 (single isomer, unassigned) [listing 1 of 2 here] | 95% | – | – |
| 70% | – | – | – | – | C[C@@H](O[C@H]1CN2C(=O)C(C)(O)C[C@H]2[C@@H]1c1ccc(F)cc1)c1cc(C(F)(F)F)cc(C(F)(F)F)c1 (single isomer, unassigned) [listing 2 of 2 here] | – | – | – |
| 90% | – | – | – | – | C[C@@H](O[C@H]1CN2C(=O)C(O)C[C@H]2[C@@H]1c1ccc(F)cc1)c1cc(C(F)(F)F)cc(C(F)(F)F)c1 (single isomer, unassigned) [listing 2 of 2 here] | – | – | – |
| 74% | – | – | – | – | C[C@@H](O[C@H]1CN2C(=O)C(n3cnnc3)C[C@H]2[C@@H]1c1ccc(F)cc1)c1cc(C(F)(F)F)cc(C(F)(F)F)c1 (single isomer, unassigned) [listing 2 of 2 here] | – | – | – |
| – | 0.08 nM | 1990 nM | 2.1 nM | 2380 nM | C[C@@H](O[C@H]1CN2C(=O)CC(O)[C@H]2[C@@H]1c1ccc(F)cc1)c1cc(C(F)(F)F)cc(C(F)(F)F)c1 (single isomer, unassigned; 18a) [listing 1 of 2 here] | 100% | – | – |
| 65% | – | – | – | – | C[C@@H](O[C@H]1CN2C(=O)CC(O)[C@H]2[C@@H]1c1ccc(F)cc1)c1cc(C(F)(F)F)cc(C(F)(F)F)c1 (single isomer, unassigned; 18a) [listing 2 of 2 here] | – | – | – |
| – | 0.07 nM | – | 2.7 nM | – | C[C@@H](O[C@H]1CN2C(=O)CC(O)[C@H]2[C@@H]1c1ccc(F)cc1)c1cc(C(F)(F)F)cc(C(F)(F)F)c1 (single isomer, unassigned; 18b) [listing 1 of 2 here] | – | – | – |
| 79% | – | – | – | – | C[C@@H](O[C@H]1CN2C(=O)CC(O)[C@H]2[C@@H]1c1ccc(F)cc1)c1cc(C(F)(F)F)cc(C(F)(F)F)c1 (single isomer, unassigned; 18b) [listing 2 of 2 here] | – | – | – |
| 60% | – | – | – | – | C[C@@H](O[C@H]1CN2C(=O)C(O)C[C@H]2[C@@H]1c1ccc(F)cc1)c1cc(C(F)(F)F)cc(C(F)(F)F)c1 (stereo in doubt; 2b) | – | – | – |
| – | 0.27 nM | 2820 nM | 2.1 nM | 98 nM | C[C@@H](O[C@H]1CN2C(=O)C(N)C[C@H]2[C@@H]1c1ccc(F)cc1)c1cc(C(F)(F)F)cc(C(F)(F)F)c1 (stereo in doubt; 3a) [listing 1 of 2 here] | 99% | – | – |
| 92% | – | – | – | – | C[C@@H](O[C@H]1CN2C(=O)C(N)C[C@H]2[C@@H]1c1ccc(F)cc1)c1cc(C(F)(F)F)cc(C(F)(F)F)c1 (stereo in doubt; 3a) [listing 2 of 2 here] | – | – | – |
| – | 0.06 nM | 239 nM | 0.38 nM | 214 nM | C[C@@H](O[C@H]1CN2C(=O)C(N)C[C@H]2[C@@H]1c1ccc(F)cc1)c1cc(C(F)(F)F)cc(C(F)(F)F)c1 (stereo in doubt; 3b) [listing 1 of 2 here] | – | – | 100% |
| 59% | – | – | – | – | C[C@@H](O[C@H]1CN2C(=O)C(N)C[C@H]2[C@@H]1c1ccc(F)cc1)c1cc(C(F)(F)F)cc(C(F)(F)F)c1 (stereo in doubt; 3b) [listing 2 of 2 here] | – | – | – |
| – | 0.04 nM | 3200 nM | 0.8 nM | 2180 nM | C[C@@H](O[C@H]1CN2C(=O)C(C)(O)C[C@H]2[C@@H]1c1ccc(F)cc1)c1cc(C(F)(F)F)cc(C(F)(F)F)c1 (stereo in doubt; 5b) [listing 1 of 2 here] | – | – | 100% |
| 45% | – | – | – | – | C[C@@H](O[C@H]1CN2C(=O)C(C)(O)C[C@H]2[C@@H]1c1ccc(F)cc1)c1cc(C(F)(F)F)cc(C(F)(F)F)c1 (stereo in doubt; 5b) [listing 2 of 2 here] | – | – | – |
| 75% | – | – | – | – | C[C@@H](O[C@H]1CN2C(=O)CC(N)[C@H]2[C@@H]1c1ccc(F)cc1)c1cc(C(F)(F)F)cc(C(F)(F)F)c1 (stereo in doubt; 15a) | – | – | – |
| – | 0.08 nM and 0.11 nM | 4980 nM and 558 nM | 0.77 nM and 1.8 nM | 1560 nM and 1360 nM | C[C@@H](O[C@H]1CN2C(=O)CC(N)[C@H]2[C@@H]1c1ccc(F)cc1)c1cc(C(F)(F)F)cc(C(F)(F)F)c1 (stereo in doubt; 15b) [listing 1 of 2 here] | – | – | – |
| 87% and 63% | – | – | – | – | C[C@@H](O[C@H]1CN2C(=O)CC(N)[C@H]2[C@@H]1c1ccc(F)cc1)c1cc(C(F)(F)F)cc(C(F)(F)F)c1 (stereo in doubt; 15b) [listing 2 of 2 here] | – | – | – |
| – | 0.07 nM | 2210 nM | 1.1 nM | 2210 nM | C[C@@H](O[C@H]1CN2C(=O)CC(C)(O)[C@H]2[C@@H]1c1ccc(F)cc1)c1cc(C(F)(F)F)cc(C(F)(F)F)c1 (stereo in doubt; 20a) [listing 1 of 2 here] | 96% | – | – |
| 28% | – | – | – | – | C[C@@H](O[C@H]1CN2C(=O)CC(C)(O)[C@H]2[C@@H]1c1ccc(F)cc1)c1cc(C(F)(F)F)cc(C(F)(F)F)c1 (stereo in doubt; 20a) [listing 2 of 2 here] | – | – | – |
| – | 0.06 nM | – | 2.6 nM | – | C[C@@H](O[C@H]1CN2C(=O)CC(C)(O)[C@H]2[C@@H]1c1ccc(F)cc1)c1cc(C(F)(F)F)cc(C(F)(F)F)c1 (stereo in doubt; 20b) [listing 1 of 2 here] | – | – | – |
| 57% | – | – | – | – | C[C@@H](O[C@H]1CN2C(=O)CC(C)(O)[C@H]2[C@@H]1c1ccc(F)cc1)c1cc(C(F)(F)F)cc(C(F)(F)F)c1 (stereo in doubt; 20b) [listing 2 of 2 here] | – | – | – |
| – | 0.07 nM | > 10000 nM | 1.9 nM | > 10000 nM | C[C@@H](O[C@H]1CN2C(=O)C(n3cnnc3)C[C@H]2[C@@H]1c1ccc(F)cc1)c1cc(C(F)(F)F)cc(C(F)(F)F)c1 (stereo in doubt; 21a) [listing 1 of 2 here] | – | – | – |
| 81% | – | – | – | – | C[C@@H](O[C@H]1CN2C(=O)C(n3cnnc3)C[C@H]2[C@@H]1c1ccc(F)cc1)c1cc(C(F)(F)F)cc(C(F)(F)F)c1 (stereo in doubt; 21a) [listing 2 of 2 here] | – | – | – |
